Laboratory results reported in ChEMBL document CHEMBL3091381, “In vitro cytotoxicity on human ovarian cancer cells by T-type calcium channel blockers” (Bioorg Med Chem Lett, 2013).
Calls of active or inactive are those of the source. The calls are words filed in the database; no cut-off is given here.

Key:
A2780 [1] = assay: Induction of apoptosis in human A2780 cells assessed as cell shrinkage, membrane blebbing, chromatin condensation and apoptotic body formation at 6 uM after 24 hrs by DAPI staining; format: functional, cell-based
Summary of the method: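 A2780 cells exposed 24 h to 6 µM compound, then fixed, washed three times in PBS and stained 5 min with 0.1 µg/mL DAPI. Cells were washed, mounted in PBS with 10% glycerol and examined by fluorescence microscopy for shrinkage, blebbing, chromatin condensation and apoptotic bodies.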

A2780 [2] = assay: Cell cycle arrest in human A2780 cells assessed as accumulation at G2/M phase at 6 uM after 24 hrs by FACS analysis; format: functional
Summary of the method: (§1)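 A2780 or paclitaxel-resistant A2780-T cells treated 24 h with compound at 0, 2, 4, 6 or 8 µM, depending on the series. Fixed cells were washed in PBS and stained 30 min in the dark with PI plus 100 µg/mL DNase-free RNase A. Phase distribution was read by flow cytometry. Means ± SD of three independent experiments; ANOVA with Dunnett's post-hoc test versus untreated control.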

[3] = molecular target: T1, Voltage-dependent T-type calcium channel subunit alpha-1G (Homo sapiens, UniProt O43497); assay: Inhibition of t-type Cav3.1 channel (unknown origin) expressed in HEK293 cells assessed as inhibition of 50 ms depolarizing voltage step-induced current at 1 uM by whole cell patch-clamp method relative to control; format: cell-based
[4] = Cytotoxicity against human paclitaxel-resistant A2780T cells after 48 hrs by MTT assay; format: functional, cell-based; settings: A2780/Taxol
Summary of the method: (§2)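 MTT viability assay. Cells were seeded and grown 24 h, then exposed 48 h to a range of concentrations of test agent in DMSO (0.1% final), with vehicle-matched DMSO controls. Medium was replaced by 0.5 mg/mL MTT in RPMI with 10% FBS for 2 h at 37 °C. Dye was solubilized and absorbance read. IC50 from dose–response curves, three independent experiments.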

[5] = Cell cycle arrest in human paclitaxel-resistant A2780T cells assessed as accumulation at sub-G1 phase after 24 hrs by FACS analysis; format: functional, cell-based; settings: A2780/Taxol, in the assay text read “G1 phase” for “sub-G1 phase”; summary of the method: as §1
[6] = molecular target: T1, Voltage-dependent T-type calcium channel subunit alpha-1G; assay: Inhibition of t-type Cav3.1 channel (unknown origin) expressed in HEK293 cells assessed as inhibition of 50 ms depolarizing voltage step-induced current by whole cell patch-clamp method; format: cell-based
HEK293 = assay: Cytotoxicity against human HEK293 cells after 48 hrs by MTT assay; format: cell-based; settings: HEK293, 48 h; summary of the method: as §2
A2780 [7] = assay: Cytotoxicity against human A2780 cells after 48 hrs by MTT assay; format: functional, cell-based; settings: A2780, 48 h; summary of the method: as §2
A2780 [8] = assay: Cell cycle arrest in human A2780 cells assessed as accumulation at G0/G1 phase at 6 uM after 24 hrs by FACS analysis; format: functional; summary of the method: as §1
Mus musculus = assay: Toxicity in BALB/c mouse assessed as mortality at 40 mg/kg, po for 2 weeks; format: organism-based; set-up: dose 40 mg/kg, route oral; settings: in vivo, 336 h
A2780 [9] = assay: Cell cycle arrest in human A2780 cells assessed as accumulation at S phase at 6 uM after 24 hrs by FACS analysis; format: functional; summary of the method: as §1
SK-OV-3 = assay: Cytotoxicity against human SKOV3 cells after 48 hrs by MTT assay; format: functional, cell-based; settings: SK-OV-3, 48 h; summary of the method: as §2
A2780 [10] = assay: Cell cycle arrest in human A2780 cells assessed as accumulation at sub-G1 phase at 6 uM after 24 hrs by FACS analysis; format: functional; summary of the method: as §1
A2780 [11] = assay: Cell cycle arrest in human A2780 cells assessed as accumulation at sub-G1 phase after 24 hrs by FACS analysis; format: functional, cell-based; settings: in the assay text read “G1 phase” for “sub-G1 phase”; summary of the method: as §1
[12] = Ratio of IC50 for mibefradil to compound IC50 for human paclitaxel-resistant A2780T cells; format: functional
[13] = Cell cycle arrest in human paclitaxel-resistant A2780T cells assessed as accumulation at sub-G1 phase at 2 to 4 uM after 24 hrs by FACS analysis; format: functional, cell-based; settings: A2780/Taxol; summary of the method: as §1
A2780 [14] = assay: Cell cycle arrest in human A2780 cells assessed as accumulation at sub-G1 phase at 2 to 4 uM after 24 hrs by FACS analysis; format: functional; summary of the method: as §1
[15] = Cell cycle arrest in human paclitaxel-resistant A2780T cells assessed as accumulation at sub-G1 phase at 8 uM after 24 hrs by FACS analysis; format: functional, cell-based; settings: A2780/Taxol; summary of the method: as §1
A2780 [16] = assay: Cell cycle arrest in human A2780 cells assessed as accumulation at sub-G1 phase at 8 uM after 24 hrs by FACS analysis (reference value: 3.1%); format: functional; summary of the method: as §1

T1 sequence (O43497 whole entry): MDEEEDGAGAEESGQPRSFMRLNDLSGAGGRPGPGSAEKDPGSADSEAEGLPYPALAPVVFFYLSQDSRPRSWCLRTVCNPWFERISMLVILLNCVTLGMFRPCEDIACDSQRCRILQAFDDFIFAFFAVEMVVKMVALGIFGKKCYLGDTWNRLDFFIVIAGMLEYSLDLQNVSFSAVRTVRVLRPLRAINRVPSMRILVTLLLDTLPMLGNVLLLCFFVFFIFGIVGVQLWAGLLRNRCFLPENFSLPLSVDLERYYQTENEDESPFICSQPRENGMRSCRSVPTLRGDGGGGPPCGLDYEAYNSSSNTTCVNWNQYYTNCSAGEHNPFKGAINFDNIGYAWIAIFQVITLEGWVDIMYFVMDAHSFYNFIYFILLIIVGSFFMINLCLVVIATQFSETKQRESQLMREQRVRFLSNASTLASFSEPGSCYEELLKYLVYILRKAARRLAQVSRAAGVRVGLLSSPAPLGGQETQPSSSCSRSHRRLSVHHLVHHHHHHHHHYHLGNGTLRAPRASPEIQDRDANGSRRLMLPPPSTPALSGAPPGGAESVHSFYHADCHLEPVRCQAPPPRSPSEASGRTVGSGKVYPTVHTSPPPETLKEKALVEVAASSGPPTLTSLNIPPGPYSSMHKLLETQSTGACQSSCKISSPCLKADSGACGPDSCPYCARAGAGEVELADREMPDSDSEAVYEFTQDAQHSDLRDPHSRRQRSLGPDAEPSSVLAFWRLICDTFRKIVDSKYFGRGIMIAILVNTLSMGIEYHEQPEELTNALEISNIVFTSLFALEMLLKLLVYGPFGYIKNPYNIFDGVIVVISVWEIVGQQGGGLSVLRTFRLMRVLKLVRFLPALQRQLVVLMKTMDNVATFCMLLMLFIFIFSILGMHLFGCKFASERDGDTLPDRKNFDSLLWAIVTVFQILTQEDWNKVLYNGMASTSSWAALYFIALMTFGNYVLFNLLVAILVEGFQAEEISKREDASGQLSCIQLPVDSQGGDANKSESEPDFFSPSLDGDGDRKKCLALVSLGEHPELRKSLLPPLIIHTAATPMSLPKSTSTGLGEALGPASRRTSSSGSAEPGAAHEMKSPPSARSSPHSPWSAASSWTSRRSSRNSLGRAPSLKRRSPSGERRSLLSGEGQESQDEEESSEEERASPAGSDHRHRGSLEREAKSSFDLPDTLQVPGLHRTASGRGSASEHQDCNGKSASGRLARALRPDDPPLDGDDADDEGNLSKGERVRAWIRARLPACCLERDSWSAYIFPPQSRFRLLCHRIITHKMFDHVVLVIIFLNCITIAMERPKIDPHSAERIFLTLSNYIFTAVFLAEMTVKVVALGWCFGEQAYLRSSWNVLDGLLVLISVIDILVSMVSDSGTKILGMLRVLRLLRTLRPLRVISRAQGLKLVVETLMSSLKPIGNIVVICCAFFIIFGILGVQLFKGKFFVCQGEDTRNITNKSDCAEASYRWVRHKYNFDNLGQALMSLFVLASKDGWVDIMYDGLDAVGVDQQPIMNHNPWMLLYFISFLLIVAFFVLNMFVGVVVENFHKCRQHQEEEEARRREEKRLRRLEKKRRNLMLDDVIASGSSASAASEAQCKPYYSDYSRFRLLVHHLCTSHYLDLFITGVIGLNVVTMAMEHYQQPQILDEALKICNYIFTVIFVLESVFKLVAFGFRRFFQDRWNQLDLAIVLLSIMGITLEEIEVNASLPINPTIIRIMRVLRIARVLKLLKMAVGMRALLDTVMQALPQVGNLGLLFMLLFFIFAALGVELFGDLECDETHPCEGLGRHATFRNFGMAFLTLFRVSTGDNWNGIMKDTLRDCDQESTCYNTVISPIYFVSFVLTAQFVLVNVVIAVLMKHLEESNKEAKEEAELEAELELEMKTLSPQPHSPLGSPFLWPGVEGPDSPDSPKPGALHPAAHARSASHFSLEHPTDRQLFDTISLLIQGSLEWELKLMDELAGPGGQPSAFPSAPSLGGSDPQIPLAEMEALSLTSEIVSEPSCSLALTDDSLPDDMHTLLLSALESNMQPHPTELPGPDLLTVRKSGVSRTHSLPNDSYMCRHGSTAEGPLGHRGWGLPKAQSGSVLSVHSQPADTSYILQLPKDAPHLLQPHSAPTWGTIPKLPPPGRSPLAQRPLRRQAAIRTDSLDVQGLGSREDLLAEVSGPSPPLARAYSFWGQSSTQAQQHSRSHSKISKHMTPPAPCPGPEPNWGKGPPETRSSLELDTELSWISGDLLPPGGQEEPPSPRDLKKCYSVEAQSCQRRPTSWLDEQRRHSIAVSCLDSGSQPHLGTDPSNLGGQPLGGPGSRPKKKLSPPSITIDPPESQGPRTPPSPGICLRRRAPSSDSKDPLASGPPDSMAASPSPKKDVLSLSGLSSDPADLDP

Compound	inhibition [3] [%]	IC50 [4] [nM]	IC50 [6] [nM]	IC50 (A2780 [7]) [nM]	IC50 (SK-OV-3) [nM]	also measured
CN(C)CCN1CCN(C2=Nc3ccccc3C(CC(=O)NCc3ccc(F)cc3)N2c2ccc(-c3ccccc3)cc2)CC1 (stereo not given)	81	4000	320	1600	3090	Activity (A2780 [1]): Active; Activity (A2780 [2]): 8.1%; Activity [5]: Dose-dependent effect; IC50 (HEK293): 10000 nM; Activity (A2780 [8]): 66.7%; Activity (Mus musculus): Non-toxic; Activity (A2780 [9]): 7.1%; Activity (A2780 [10]): 18.1%; Activity (A2780 [11]): Dose-dependent effect
CN(C)CCN1CCN(C2=Nc3ccccc3C(CC(=O)NCc3ccccn3)N2c2ccc(-c3ccccc3)cc2)CC1 (stereo not given)	43.9	> 5000	–	4860	5080	–
COc1ccc(CNC(=O)CC2c3ccccc3N=C(N3CCN(CCN(C)C)CC3)N2c2ccc(-c3ccccc3)cc2)cc1 (stereo not given)	75.9	3820	310	1440	2470	Activity (A2780 [1]): Active; Activity (A2780 [2]): 7.3%; Activity [5]: Dose-dependent effect; IC50 (HEK293): 9280 nM; Activity (A2780 [8]): 63.8%; Activity (Mus musculus): Non-toxic; Activity (A2780 [9]): 7.3%; Activity (A2780 [10]): 21.6%; Activity (A2780 [11]): Dose-dependent effect
CN(C)CCN1CCN(C2=Nc3ccccc3C(CC(=O)NCc3ccccc3)N2c2ccc(-c3ccccn3)cc2)CC1 (stereo not given)	32.3	> 5000	–	> 5000	–	–
COCC(=O)O[C@]1(CCN(C)CCCc2nc3ccccc3[nH]2)CCc2cc(F)ccc2[C@@H]1C(C)C [MIBEFRADIL]	55.1	35300	–	24200	20500	–
CN(C)CCN1CCN(C2=Nc3ccccc3C(CC(=O)NCc3ccccc3)N2c2ccc(-c3ccccc3)cc2)CC1 (stereo not given)	46.8	2390	–	1390	1970	–
CN(C)CCCCCCN(C)C1=Nc2ccccc2C(CC(=O)NCc2ccccc2)N1c1ccc(-c2ccccc2)cc1 (stereo not given)	66.7	1740	550	1190	5780	Ratio IC50 [12]: 20
CN(C)CCN1CCN(C2=Nc3ccccc3C(CC(=O)NCc3ccncc3)N2c2ccc(-c3ccccc3)cc2)CC1 (stereo not given)	29.1	> 5000	–	> 5000	11700	–
COc1ccc(CNC(=O)CC2c3ccccc3N=C(N(C)CCCCCN(C)C)N2c2ccc(-c3ccccc3)cc2)cc1 (stereo not given)	68.2	2520	390	1380	4460	–
CN(C)CCCCN(C)C1=Nc2ccccc2C(CC(=O)NCc2ccccc2)N1c1ccc(-c2ccccc2)cc1 (stereo not given)	81.7	3970	310	1650	9780	–
Cc1ccc(CNC(=O)CC2c3ccccc3N=C(N3CCN(CCN(C)C)CC3)N2c2ccc(-c3ccccc3)cc2)cc1 (stereo not given)	57.8	3520	460	1600	2330	–
CN(C)CCCCCN(C)C1=Nc2ccccc2C(CC(=O)NCc2ccccc2)N1c1ccc(-c2ccccn2)cc1 (stereo not given)	30.9	> 5000	–	–	2410	–
CN(C)CCCCCN(C)C1=Nc2ccccc2C(CC(=O)NCc2ccccc2)N1c1ccc(-c2ccccc2)cc1 (stereo not given)	76.6	1600	260	1060	2470	Activity [13]: 14.7%; Activity (A2780 [2]): 5.3%; Activity (A2780 [14]): 61.4%; Ratio IC50 [12]: 20; Activity [15]: 95.4%; Activity (A2780 [16]): 71.4%; Activity (A2780 [8]): 25.6%; Activity (A2780 [9]): 5.8%; Activity (A2780 [10]): 63.3%
